Laboratory results taken from PMC9218293 (Molecular Therapy Oncolytics, 2022).
Like-named read-outs stand apart in the source and are kept apart here.

Columns and labels:
YUMM1.7R cells = test: WST-8 cell viability assay; assay type: cell-based; settings: Mus musculus
Method in brief: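 Resistant YUMM1.7R cells were derived by exposing parental YUMM1.7 cells to vemurafenib for 8–10 weeks, with the concentration escalated from a low (condition 1) or medium (condition 2) start. They were then kept under continuous 5 μM vemurafenib in DMEM/F12 with 10% fetal bovine serum and 1% penicillin/streptomycin at 37°C, 5% CO₂.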

[1] = tested on: TME of YUMM1.7R-derived tumors; test: Flow cytometry of tumor-infiltrating immune cells; assay type: in vivo, C57BL/6 mice; settings: VEM 20 mg/kg i.p. daily, n = 6
[2] = tested on: TME of YUMM1.7P-derived tumors; test: Flow cytometry of tumor-infiltrating immune cells; assay type: in vivo, C57BL/6 mice; settings: VEM 20 mg/kg i.p. daily, n = 6
Method in brief: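 C57BL/6 mice (6–8 weeks) received 3 × 10⁵ YUMM1.7P cells s.c. Vehicle or vemurafenib was given at 20 mg/kg i.p. daily. Tumors were harvested and dissociated to single cells. Dead cells were excluded with fixable viability dye eFluor 506. Populations were gated as frequencies among live/dead⁻CD45⁺ cells: MDSCs CD45⁺CD11b⁺Gr1⁺, TAMs CD45⁺Gr1⁻CD11b⁺F4/80⁺, CD8⁺ T cells CD45⁺CD3⁺CD8⁺. n = 6 mice/group, means ± SEM.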

[3] = tested on: P-ERK1/2 (Thr202/Tyr204) in YUMM1.7P cells; test: Immunoblotting for P-ERK1/2 after vemurafenib; assay type: cell-based, mouse; settings: vemurafenib 5 μM, immunoblot, Figure S1C
YUMM1.7P cells = test: WST-8 cell viability assay; assay type: cell-based; settings: Mus musculus, read-out: IC50 value of vemurafenib for YUMM1.7P cells
Method in brief: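 Parental mouse melanoma YUMM1.7 cells (BRAF V600E) were grown in DMEM/F12 with 10% fetal bovine serum and 1% penicillin/streptomycin at 37°C, humidified 5% CO₂.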

[4] = tested on: P-ERK1/2 (Thr202/Tyr204) in YUMM1.7R cells; test: Immunoblotting for P-ERK1/2 after vemurafenib; assay type: cell-based, mouse; settings: vemurafenib 5 μM; YUMM1.7R condition 1; immunoblot; Figure S1C
YUMM1.7R-derived tumors = test: Syngeneic mouse melanoma model, tumor growth and survival; assay type: in vivo, C57BL/6 mice; settings: 20 mg/kg i.p. daily; n = 6 mice/group; Figure 1A
Method in brief: (§1)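 Tumors were established in C57BL/6 mice (6–8 weeks) by s.c. injection of 3 × 10⁵ YUMM1.7P or YUMM1.7R cells. Daily i.p. vehicle or vemurafenib was given at 20 mg/kg. Tumor size was monitored, n = 6 mice/group, as means ± SEM with two-way ANOVA and Tukey's post hoc test. Mice with tumors >1,500 mm³ were euthanized.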

YUMM1.7P-derived tumors = test: Syngeneic mouse melanoma model, tumor growth; assay type: in vivo, C57BL/6 mice; settings: 20 mg/kg i.p. daily; n = 6 mice/group; Figure 1A
Method in brief: as §1

## CCCS(=O)(=O)Nc1ccc(F)c(C(=O)c2c[nH]c3ncc(-c4ccc(Cl)cc4)cc23)c1F [vemurafenib]
YUMM1.7R cells; read-out: IC50, YUMM1.7R (condition 1)
  IC50: 10.4 µM
YUMM1.7R cells; read-out: IC50, YUMM1.7R (condition 2)
  IC50: 9.48 µM
[1]; Figure 1B
  frequency of MDSCs: reduction
[1]; Figure 1C
  frequency of TAMs: reduction
[1]; Figure 1D
  frequency of CD8+ T cells: failed to increase
[1]; Figure S3
  frequency of CD3+CD4+ T cells: No significant change
[2]; CD45+CD3+CD8+, Figure 1D
  frequency of CD8+ T cells: increased
[2]; CD45+CD11b+Gr1+, Figure 1B
  frequency of MDSCs: significant decrease
[2]; CD45+Gr1-CD11b+F4/80+, Figure 1C
  frequency of TAMs: significant decrease
[2]; Figure S3
  frequency of CD3+CD4+ T cells: No significant change
[3]
  ERK phosphorylation: considerable reduction
YUMM1.7P cells
  IC50: 3.12 µM
[4]
  ERK phosphorylation: this reduction was dramatically suppressed
YUMM1.7R-derived tumors
  tumor growth: unaffected
YUMM1.7P-derived tumors
  inhibition of tumor growth: highly sensitive
